# In ChEMBL document CHEMBL1127349, “6,7,8,9-Tetrahydro-N,N-di-n-propyl-3H-benzindol-8-amines. Derivatives as potent and orally active serotonin 5-HT1A receptor agonists” (J Med Chem, 1994):
# Calls of active or inactive are those of the source. The calls are words filed in the database; no cut-off is given here.
# Tests used:
# Rattus norvegicus [1] = organism: Rattus norvegicus; experiment: Log concentration to inhibit 5-HTP accumulation was determined in rat brain hemispheres; assay type: functional
# Outline: (§1)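 Reserpine-pretreated (5 mg/kg sc, 18 h) male Sprague-Dawley rats, 200–300 g; compounds in saline given sc. DOPA and 5-HTP in limbic system, striatum and hemispheres measured by HPLC with electrochemical detection. Dose–response curves of 4–6 doses (n = 4) per area, fitted to variable-slope sigmoid on log data to give ED50.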
# [2] = Time taken to reach maximum concentration after administration of 4 umol/kg dose intravenously; assay type: ADME, organism-based; conditions: in vivo, iv
# Outline: (§2)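 Male Sprague-Dawley rats, starved 18 h for the oral arm, dosed iv or po. Blood sampled at intervals up to 12 h. Compound measured by GC/mass spectrometry against an internal standard, with a standard curve over 2–1000 pmol/mL in blank blood. tmax read from concentration–time curves, n = 4–6.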
# [3] = Maximum concentration in plasma after administration of 4 umol/kg dose intravenously; assay type: ADME, organism-based; design: dose 4 umol/kg, route intravenous; conditions: iv
# Outline: (§3)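 Male Sprague-Dawley rats, iv dosing. Blood sampled at intervals up to 12 h, plasma drug levels by GC/MS with internal standard and a 2–1000 pmol/mL standard curve in blank blood. AUC from total area of concentration–time curve; iv n = 3 (table values SEM, n = 4–6).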
# Rattus norvegicus [4] = experiment: Ratio of the 5HTP-accumulation decrease in limbic regions after sc to that of po administration at 10 umol/kg; assay type: functional, Limbic system
# Rattus norvegicus [5] = organism: Rattus norvegicus; experiment: The concentration yielding a half maximal decrease of the DOPA was determined in rat limbic system; assay type: functional
# Rattus norvegicus [6] = organism: Rattus norvegicus; experiment: The concentration yielding a half maximal decrease of the DOPA was determined in rat brain striatum; assay type: functional; outline: as §1
# [7] = Maximum concentration in plasma after administration of 10 umol/kg dose perorally; assay type: ADME, organism-based; design: dose 10 umol/kg, route oral; conditions: po
# Outline: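 Male Sprague-Dawley rats starved 18 h, dosed orally. Blood samples over up to 12 h, drug quantified by GC/MS against internal standard (2–1000 pmol/mL standard curve). Cmax read from concentration–time curve; SEM, n = 4–6.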
# [8] = Bioavailability in rat (dose 10 uM/kg); assay type: ADME, organism-based; conditions: in vivo
# Outline: (§4)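 Male Sprague-Dawley rats; oral group starved 18 h, compared with iv dosing. Blood sampled up to 12 h, levels by GC/MS. Absolute oral availability F (po/iv) from ratio of AUCs of blood concentration–time curves, po n = 5, iv n = 3.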
# Rattus norvegicus [9] = organism: Rattus norvegicus; experiment: The concentration yielding a half maximal decrease of the 5-HTP was determined in rat brain striatum.; assay type: functional
# Rattus norvegicus [10] = organism: Rattus norvegicus; experiment: The concentration yielding a half maximal decrease of the 5-HTP was determined in rat brain hemispheres.; assay type: functional
# Rattus norvegicus [11] = organism: Rattus norvegicus; experiment: Log concentration to inhibit DOPA accumulation was determined in rat brain striatum; assay type: functional; outline: as §1
# Rattus norvegicus [12] = organism: Rattus norvegicus; experiment: Log concentration to inhibit 5-HTP accumulation was determined in rat brain striatum; assay type: functional; outline: as §1
# [13] = Area under the curve after intravenous administration at a dose of 4 umol/kg; assay type: ADME; conditions: in vivo; outline: as §3
# D(2) dopamine receptor = D(2) dopamine receptor (Rattus norvegicus, UniProt P61169); experiment: Displacement of the radioligand [3H]spiperone from D2 receptor
# D(2) dopamine receptor, sequence (P61169 whole entry): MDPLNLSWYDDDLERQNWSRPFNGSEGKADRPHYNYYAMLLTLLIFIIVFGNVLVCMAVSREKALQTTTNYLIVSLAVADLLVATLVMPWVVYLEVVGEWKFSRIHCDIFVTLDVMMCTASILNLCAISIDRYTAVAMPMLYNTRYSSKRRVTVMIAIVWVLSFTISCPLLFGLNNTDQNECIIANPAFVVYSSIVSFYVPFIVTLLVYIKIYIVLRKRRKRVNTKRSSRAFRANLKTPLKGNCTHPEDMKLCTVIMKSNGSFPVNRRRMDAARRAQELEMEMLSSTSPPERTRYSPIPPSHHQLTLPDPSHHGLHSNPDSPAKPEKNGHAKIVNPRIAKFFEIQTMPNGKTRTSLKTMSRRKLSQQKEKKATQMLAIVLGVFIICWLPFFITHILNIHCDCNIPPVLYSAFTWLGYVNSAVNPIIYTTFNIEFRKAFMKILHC
# Outline: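 Rat striatal membranes in 50 mM potassium phosphate buffer, incubated with 0.5 nM [3H]spiperone (3 mg tissue) 10 min at 37 °C. Nonspecific binding defined with 10 μM 6,7-ADTN. IC50 converted to Ki by Cheng–Prusoff; 3–7 experiments, each concentration in triplicate.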
# [14] = Half life in plasma after administration of 4 umol/kg dose intravenously; assay type: ADME, organism-based; conditions: iv; outline: as §3
# Rattus norvegicus [15] = experiment: Motor activity was measured by motility testing on injecting the compound subcutaneously into rats at the dose of 12.5 umol/kg; assay type: functional
# Outline: (§5)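 Rats given reserpine 5 mg/kg sc 18 h beforehand, then test compound sc in neck (n = 4). Placed singly in photocell motility meters straight after dosing; counts recorded for 30 min, gross behaviour observed throughout. Value as counts/30 min with SEM.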
# Rattus norvegicus [16] = experiment: The concentration yielding a half maximal decrease of the DOPA was determined in rat brain hemispheres; Inactive at 12.5 umol/kg; assay type: functional, organism-based; outline: as §1
# Rattus norvegicus [17] = organism: Rattus norvegicus; experiment: Log concentration to inhibit 5-HTP accumulation was determined in rat limbic system; assay type: functional; outline: as §1
# Rattus norvegicus [18] = organism: Rattus norvegicus; experiment: The concentration yielding a half maximal decrease of the 5-HTP was determined in rat limbic system.; assay type: functional
# Rattus norvegicus [19] = organism: Rattus norvegicus; experiment: Log concentration to inhibit DOPA accumulation was determined in rat limbic system; assay type: functional; outline: as §1
# [20] = Time taken to reach maximum concentration after administration of 10 umol/kg dose perorally; assay type: ADME, organism-based; conditions: in vivo, po; outline: as §2
# Rattus norvegicus [21] = organism: Rattus norvegicus; experiment: The concentration yielding a half maximal decrease of the 5-HTP was determined in rat brain striatum; assay type: functional; outline: as §1
# Rattus norvegicus [22] = organism: Rattus norvegicus; experiment: The concentration yielding a half maximal decrease of the 5-HTP was determined in rat limbic system; assay type: functional; outline: as §1
# Rattus norvegicus [23] = experiment: The concentration yielding a half maximal decrease of the DOPA was determined in rat brain hemispheres; inactive at 3.1 umol/kg; assay type: functional, organism-based; outline: as §1
# Rattus norvegicus [24] = experiment: Motor activity was measured by motility testing on injecting the compound subcutaneously into rats at the dose of 0.02 umol/kg (1a) and 3.5 umol/kg (1b)
# Rattus norvegicus [25] = experiment: The concentration yielding a half maximal decrease of the DOPA was determined in rat brain striatum; inactive at 3.1 umol/kg; assay type: functional, organism-based
# [26] = Half life in plasma after administration of 2 umol/kg dose perorally; assay type: ADME, organism-based; conditions: po
# Rattus norvegicus [27] = organism: Rattus norvegicus; experiment: The concentration yielding a half maximal decrease of the 5-HTP was determined in rat brain hemispheres; assay type: functional; outline: as §1
# [28] = Maximum concentration in plasma after administration of 2 umol/kg dose intravenously; assay type: ADME, organism-based; design: dose 2 umol/kg, route intravenous; conditions: iv
# [29] = Area under the curve after intravenous administration at a dose of 2 umol/kg; assay type: ADME; conditions: in vivo
# [30] = Time taken to reach maximum concentration after administration of 2 umol/kg dose intravenously; assay type: ADME, organism-based; conditions: in vivo, iv
# Rattus norvegicus [31] = experiment: The concentration yielding a half maximal decrease of the DOPA was determined in rat limbic system; inactive at 3.1 umol/kg; assay type: functional, organism-based
# [32] = Bioavailability in rats after 5 mg/kg (i.v.) and 40 mg/kg (p.o.) administration; assay type: ADME, organism-based; conditions: rat, in vivo, po; outline: as §4
# Rattus norvegicus [33] = experiment: Ratio of the 5HTP-accumulation decrease in limbic regions of oral to that of sc administration; assay type: functional, Limbic system
# Outline: (§6)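 Ratio of ED50 for decrease of limbic 5-HTP accumulation after oral versus sc dosing in reserpine-pretreated rats; 5-HTP measured by HPLC with electrochemical detection.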
# Rattus norvegicus [34] = experiment: The concentration yielding a half maximal decrease of the DOPA was determined in rat brain hemispheres; inactive at 12.5 umol/kg; assay type: functional, organism-based; outline: as §1
# Rattus norvegicus [35] = experiment: Ratio of the 5HTP-accumulation decrease in limbic regions after sc and po administration at 10 umol/kg; assay type: functional, Limbic system; outline: as §6
# Rattus norvegicus [36] = experiment: The concentration yielding a half maximal decrease of the DOPA was determined in rat brain striatum; inactive at 12.5 umol/kg; assay type: functional, organism-based
# [37] = Half life in plasma after administration of 2 umol/kg dose intravenously; assay type: ADME, organism-based; conditions: iv
# Rattus norvegicus [38] = experiment: The concentration yielding a half maximal decrease of the 5-HTP was determined in rat brain hemispheres; inactive at 50 umol/kg; assay type: functional, organism-based; outline: as §1
# Rattus norvegicus [39] = experiment: The concentration yielding a half maximal decrease of the DOPA was determined in rat brain hemispheres; inactive at 50 umol/kg; assay type: functional, organism-based; outline: as §1
# Rattus norvegicus [40] = experiment: The concentration yielding a half maximal decrease of the 5-HTP was determined in rat limbic system; Partial response at 50 umol/kg; assay type: functional, organism-based; outline: as §1
# Rattus norvegicus [41] = experiment: Motor activity was measured by motility testing on injecting the compound subcutaneously into rats at the dose of 12.5 uM/Kg; assay type: functional; outline: as §5
# Rattus norvegicus [42] = experiment: The concentration yielding a half maximal decrease of the 5-HTP was determined in rat brain striatum; inactive at 50 umol/kg; assay type: functional, organism-based; outline: as §1
# Rattus norvegicus [43] = experiment: The concentration yielding a half maximal decrease of the DOPA was determined in rat limbic system; Partial response at 50 umol/kg; assay type: functional, organism-based
# Rattus norvegicus [44] = experiment: The concentration yielding a half maximal decrease of the DOPA was determined in rat brain striatum; Partial response at 50 umol/kg; assay type: functional, organism-based
# Rattus norvegicus [45] = experiment: The concentration yielding a half maximal decrease of the 5-HTP was determined in rat brain hemispheres; inactive at 11 umol/kg; assay type: functional, organism-based; outline: as §1
# Rattus norvegicus [46] = experiment: The concentration yielding a half maximal decrease of the DOPA was determined in rat brain hemispheres; inactive at 11 umol/kg; assay type: functional, organism-based; outline: as §1
# Rattus norvegicus [47] = organism: Rattus norvegicus; experiment: The concentration yielding a half maximal decrease of the DOPA was determined in rat brain striatum. pED50 values in parenthesis; assay type: functional
# Rattus norvegicus [48] = experiment: The concentration yielding a half maximal decrease of the 5-HTP was determined in rat limbic system; inactive at 11 umol/kg; assay type: functional, organism-based; outline: as §1
# Rattus norvegicus [49] = organism: Rattus norvegicus; experiment: The concentration yielding a half maximal decrease of the DOPA was determined in rat limbic system. pED50 values in parenthesis; assay type: functional
# Rattus norvegicus [50] = experiment: The concentration yielding a half maximal decrease of the 5-HTP was determined in rat brain striatum; inactive at 11 umol/kg; assay type: functional, organism-based; outline: as §1
SMILES,pED50 (Rattus norvegicus [1]),ED50 (Rattus norvegicus [5]) [µmol/kg],Cmax [7] [nM],bioavailability [8] [%],pED50 (Rattus norvegicus [12]),Ki (D(2) dopamine receptor) [nM],pED50 (Rattus norvegicus [17]),pED50 (Rattus norvegicus [19]),Tmax [20] [h],ED50 (Rattus norvegicus [21]) [µmol/kg],ED50 (Rattus norvegicus [22]) [µmol/kg],Counts/30 min (Rattus norvegicus [24]),ED50 (Rattus norvegicus [27]) [µmol/kg],Cmax [28] [nM],AUC [29] [pM/kg],Tmax [30] [min],other results
"CCCN(CCC)[C@@H]1CCc2ccc3[nH]c(C#N)cc3c2C1 [U-92,016-A]",6.56,2.01,1120,63,7.1,538,6.67,5.69,1.25,,,,,,,,Tmax [2]: 4 min; Cmax [3]: 2570 nM; ED50 (Rattus norvegicus [4]): 55%; ED50 (Rattus norvegicus [6]): 3.36 µmol/kg; ED50 (Rattus norvegicus [9]): 0.079 µmol/kg; ED50 (Rattus norvegicus [10]): 0.28 µmol/kg; pED50 (Rattus norvegicus [11]): 5.47; AUC [13]: 1817 pM/kg; half-life [14]: 1.5 h; Activity (Rattus norvegicus [15]): 194 Counts 30min-1; ED50 (Rattus norvegicus [16]): inactive; ED50 (Rattus norvegicus [18]): 0.21 µmol/kg
CCCN(CCC)[C@@H]1CCc2ccc3[nH]cc(C=O)c3c2C1,6.34,,108,,6.91,382,7.14,,2.5,0.12,0.072,162,0.45,712,431,2,ED50 (Rattus norvegicus [23]): inactive; ED50 (Rattus norvegicus [25]): inactive; half-life [26]: 1.5 h; ED50 (Rattus norvegicus [31]): inactive; bioavailability [32]: 46%; ED50 (Rattus norvegicus [33]): 15%
CCCN(CCC)[C@H]1CCc2ccc3[nH]cc(C=O)c3c2C1,7.49,4.33,606,72,8.28,3590,6.94,5.36,0.8,0.052,0.11,,0.032,849,607,2,ED50 (Rattus norvegicus [34]): inactive; ED50 (Rattus norvegicus [35]): 18%; Counts/30 min (Rattus norvegicus [15]): 413; ED50 (Rattus norvegicus [36]): inactive; half-life [37]: 1 h
CCCN(CCC)C1CCc2cc3cc[nH]c3cc2C1 (centres undefined),,,,,,,,,,,,,,,,,ED50 (Rattus norvegicus [38]): inactive; ED50 (Rattus norvegicus [39]): inactive; ED50 (Rattus norvegicus [40]): Weak activity; Activity (Rattus norvegicus [41]): 51 Counts 30min-1; ED50 (Rattus norvegicus [42]): inactive; ED50 (Rattus norvegicus [43]): Weak activity; ED50 (Rattus norvegicus [44]): Weak activity
CCCN(CCC)C1CCc2ccc(O)cc2C1 (centres undefined),,,,,,,,,,,,170,,,,,ED50 (Rattus norvegicus [45]): inactive; ED50 (Rattus norvegicus [46]): inactive; ED50 (Rattus norvegicus [47]): 0.03 µmol/kg; ED50 (Rattus norvegicus [48]): inactive; ED50 (Rattus norvegicus [49]): 0.027 µmol/kg; ED50 (Rattus norvegicus [50]): inactive
